Measurements from ChEMBL document CHEMBL2169842, “Structure-activity relationship in the antitumor activity of 6-, 8- or 6,8-substituted 3-benzylamino-β-carboline derivatives” (Bioorg Med Chem Lett, 2012).
The source made the active and inactive calls. No cut-off for these calls is given here.

Columns and labels:
[1] = Cytotoxicity against mouse Sarcoma 180 cells after 24 to 72 hrs by MTT assay; format: functional, cell-based
Summary of the method: (§1)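 MTT assay. IC50 taken as the drug concentration giving 50% inhibition of cell growth. Values are mean ± S.D. of four independent experiments, each run in triplicate.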

[2] = Cytotoxicity against human HeLaS3 cells after 24 to 72 hrs by MTT assay; format: functional, cell-based; settings: HeLa S3; summary of the method: as §1
[3] = Cell cycle arrest in human HeLaS3 cells assessed as accumulation at G1 phase after 48 hrs using propidium iodide staining by flow cytometry (reference value: 75.29%); format: functional, cell-based; settings: HeLa S3
Summary of the method: (§2)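 HeLa S-3 cells incubated without (control) or with compound for 9, 24 or 48 h, then fixed and stained with propidium iodide. DNA content read by flow cytometry. Populations given as percent in sub-G1, G1, S and G2/M phases.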

HeLa S3 [4] = experiment: Induction of apoptosis in human HeLaS3 cells assessed as DNA fragmentation after 48 hrs agarose-gel electrophoresis; format: functional, cell-based
Summary of the method: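 HeLa S-3 cells treated with compound for 48 h. Genomic DNA extracted and run on a 2% agarose gel beside a 100 bp ladder marker to detect DNA fragmentation.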

[5] = Cell cycle arrest in human HeLaS3 cells assessed as accumulation at G1 phase after 9 hrs using propidium iodide staining by flow cytometry (reference value: 75.29%); format: functional, cell-based; settings: HeLa S3; summary of the method: as §2
[6] = Cell cycle arrest in human HeLaS3 cells assessed as accumulation at G2/M phase after 9 hrs using propidium iodide staining by flow cytometry (reference value: 16.21%); format: functional, cell-based; settings: HeLa S3; summary of the method: as §2
HeLa S3 [7] = experiment: Induction of apoptosis in human HeLaS3 cells assessed as formation of chromatin condensation and fragmented nuclei after 48 hrs by Hoechst 33342 staining; format: functional, cell-based
Summary of the method: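 HeLa S-3 cells treated with compound for 48 h, then stained with Hoechst 33342. Nuclear chromatin examined by fluorescence microscopy for condensation and fragmented nuclei, with untreated cells as comparison.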

[8] = Cell cycle arrest in human HeLaS3 cells assessed as accumulation at sub-G1 phase after 24 hrs using propidium iodide staining by flow cytometry (reference value: 2.41%); format: functional, cell-based; settings: HeLa S3; summary of the method: as §2
[9] = Cell cycle arrest in human HeLaS3 cells assessed as accumulation at G1 phase after 24 hrs using propidium iodide staining by flow cytometry (reference value: 75.29%); format: functional, cell-based; settings: HeLa S3; summary of the method: as §2
[10] = Cell cycle arrest in human HeLaS3 cells assessed as accumulation at G2/M phase after 24 hrs using propidium iodide staining by flow cytometry (reference value: 16.21%); format: functional, cell-based; settings: HeLa S3; summary of the method: as §2
[11] = Cell cycle arrest in human HeLaS3 cells assessed as accumulation at sub-G1 phase after 48 hrs using propidium iodide staining by flow cytometry (reference value: 2.41%); format: functional, cell-based; settings: HeLa S3; summary of the method: as §2
[12] = Cell cycle arrest in human HeLaS3 cells assessed as accumulation at sub-G1 phase after 9 hrs using propidium iodide staining by flow cytometry (reference value: 2.41%); format: functional, cell-based; settings: HeLa S3; summary of the method: as §2
[13] = Cell cycle arrest in human HeLaS3 cells assessed as accumulation at S phase after 48 hrs using propidium iodide staining by flow cytometry (reference value: 6.36%); format: functional, cell-based; settings: HeLa S3
[14] = Cell cycle arrest in human HeLaS3 cells assessed as accumulation at S phase after 24 hrs using propidium iodide staining by flow cytometry (reference value: 6.36%); format: functional, cell-based; settings: HeLa S3
[15] = Cell cycle arrest in human HeLaS3 cells assessed as accumulation at S phase after 9 hrs using propidium iodide staining by flow cytometry (reference value: 6.36%); format: functional, cell-based; settings: HeLa S3
[16] = Cell cycle arrest in human HeLaS3 cells assessed as accumulation at G2/M phase after 48 hrs using propidium iodide staining by flow cytometry (reference value: 16.21%); format: functional, cell-based; settings: HeLa S3; summary of the method: as §2
HEK-293T = experiment: Cytotoxicity against human 293T cells after 24 to 72 hrs by MTT assay; format: cell-based; summary of the method: as §1

| Structure (SMILES) | IC50 [1] | IC50 [2] | IC50 (HEK-293T) | further results |
| --- | --- | --- | --- | --- |
| O=C(Nc1cc(Cl)cc2c1[nH]c1cnc(NCc3ccccc3)cc12)C(F)(F)F | 5.1 µM | 6.3 µM | – | – |
| c1ccc(CNc2cc3c(cn2)[nH]c2ccccc23)cc1 | 0.44 µM | 0.11 µM | – | Activity [3]: 12.2%; Activity (HeLa S3 [4]): Active; Activity [5]: 22.6%; Activity [6]: 57%; Activity (HeLa S3 [7]): Active; Activity [8]: 16.2%; Activity [9]: 6.93%; Activity [10]: 67.7%; Activity [11]: 18.8%; Activity [12]: 6.08%; Activity [13]: 16.2%; Activity [14]: 9.18%; Activity [15]: 14.3%; Activity [16]: 52.8% |
| CNc1cccc2c1[nH]c1cnc(NCc3ccccc3)cc12 | 0.024 µM | 0.046 µM | – | – |
| Clc1cc(NCc2ccco2)c2[nH]c3cnc(NCc4ccccc4)cc3c2c1 | – | 3.8 µM | 3.1 µM | – |
| O=C(Nc1cc(Cl)cc2c1[nH]c1cnc(NCc3ccccc3)cc12)C(F)(F)C(F)(F)F | 6.1 µM | 9.2 µM | – | – |
| CC(C)(C)C(=O)Nc1ccc2[nH]c3cnc(NCc4ccccc4)cc3c2c1 | – | 14 µM | – | – |
| CS(=O)(=O)Nc1ccc2[nH]c3cnc(NCc4ccccc4)cc3c2c1 | – | 19 µM | – | – |
| CCCCC(=O)Nc1cc(Cl)cc2c1[nH]c1cnc(NCc3ccccc3)cc12 | 0.53 µM | 0.99 µM | 0.5 µM | – |
| CNc1ccc2[nH]c3cnc(NCc4ccccc4)cc3c2c1 | – | 10 µM | – | – |
| O=C(Nc1cc(Cl)cc2c1[nH]c1cnc(NCc3ccccc3)cc12)C(F)(F)C(F)(F)C(F)(F)F | 5.2 µM | 7 µM | – | – |
| Clc1cc(NCc2cccnc2)c2[nH]c3cnc(NCc4ccccc4)cc3c2c1 | 0.76 µM | 1.2 µM | 1 µM | – |
| O=C(Nc1cc(Cl)cc2c1[nH]c1cnc(NCc3ccccc3)cc12)c1cccnc1 | 8.3 µM | 15 µM | 10 µM | – |
| c1ccc(CNc2ccc3[nH]c4cnc(NCc5ccccc5)cc4c3c2)cc1 | – | 21 µM | – | – |
| Nc1cc(Cl)cc2c1[nH]c1cnc(NCc3ccccc3)cc12 | 3.24 µM | 6.09 µM | 9.8 µM | – |
| O=C(Nc1ccc2[nH]c3cnc(NCc4ccccc4)cc3c2c1)c1ccccc1 | – | 10 µM | – | – |
| Clc1ccc2[nH]c3cnc(NCc4cccc(Oc5ccccc5)c4)cc3c2c1 | 1.36 µM | 1.8 µM | – | – |
| Nc1cc2c(cn1)[nH]c1ccccc12 | 41 µM | 66 µM | – | – |
| CCS(=O)(=O)Nc1cc(Cl)cc2c1[nH]c1cnc(NCc3ccccc3)cc12 | – | 4.84 µM | – | – |
| c1ccc(Oc2cccc(CNc3cc4c(cn3)[nH]c3ccccc34)c2)cc1 | 0.03 µM | 0.074 µM | – | – |
| Nc1cc2c(cn1)[nH]c1ccc(Cl)cc12 | 29 µM | 71 µM | – | – |
| Clc1cc(NCc2ccccc2)c2[nH]c3cnc(NCc4ccccc4)cc3c2c1 | 2.6 µM | 4.2 µM | 3.8 µM | – |
| CCC(=O)Nc1cc(Cl)cc2c1[nH]c1cnc(NCc3ccccc3)cc12 | 5.4 µM | 9.9 µM | 5.8 µM | – |
| CNc1cccc2c1[nH]c1cnc(N)cc12 | – | 12 µM | – | – |
| CNc1cccc2c1[nH]c1cnc(NCc3cccc(Oc4ccccc4)c3)cc12 | – | 0.032 µM | – | – |
| Nc1cc2c(cn1)[nH]c1c(NC(=O)c3ccccc3)cccc12 | 98 µM | 118 µM | – | – |

| Structure (SMILES) | IC50 [1] | IC50 [2] | IC50 (HEK-293T) | further results |
| --- | --- | --- | --- | --- |
| CC(C)Nc1cc(Cl)cc2c1[nH]c1cnc(NCc3ccccc3)cc12 | – | 1.1 µM | 0.7 µM | – |
| CCCNc1cc(Cl)cc2c1[nH]c1cnc(NCc3ccccc3)cc12 | 1.36 µM | 2.9 µM | 2 µM | – |
| Nc1cc2c(cn1)[nH]c1c(NC(=O)c3ccccc3)cc(Cl)cc12 | 12.4 µM | 26.1 µM | – | – |
| Clc1cc(NCc2ccncc2)c2[nH]c3cnc(NCc4ccccc4)cc3c2c1 | 1 µM | 1.4 µM | 1.4 µM | – |
| CCNc1cc(Cl)cc2c1[nH]c1cnc(NCc3ccccc3)cc12 | 0.24 µM | 0.27 µM | 0.36 µM | – |
| O=C(Nc1cc(Cl)cc2c1[nH]c1cnc(NCc3ccccc3)cc12)c1ccncc1 | 7.9 µM | 13 µM | 8 µM | – |
| Clc1cc(NCc2cccs2)c2[nH]c3cnc(NCc4ccccc4)cc3c2c1 | 1.69 µM | 4.2 µM | 4 µM | – |
| O=[N+]([O-])c1ccc2[nH]c3cnc(NCc4ccccc4)cc3c2c1 | – | 28 µM | – | – |
| CCCCC(=O)Nc1cccc2c1[nH]c1cnc(N)cc12 | 38 µM | 56 µM | – | – |
| CNc1cc(Cl)cc2c1[nH]c1cnc(NCc3ccccc3)cc12 | 0.25 µM | 0.2 µM | 0.35 µM | – |
| Nc1ccc2[nH]c3cnc(NCc4ccccc4)cc3c2c1 | – | 11 µM | – | – |
| Clc1cc(NCc2ccccn2)c2[nH]c3cnc(NCc4ccccc4)cc3c2c1 | 1 µM | 1.5 µM | 1.1 µM | – |
| c1ccc(CNc2cc3c(cn2)[nH]c2ccc(NCc4ccco4)cc23)cc1 | – | 15 µM | – | – |
| CCCCC(=O)Nc1cc(Cl)cc2c1[nH]c1cnc(N)cc12 | 18.1 µM | 27 µM | – | – |
| CCS(=O)(=O)Nc1ccc2[nH]c3cnc(NCc4ccccc4)cc3c2c1 | – | 3.4 µM | – | – |
| CS(=O)(=O)Nc1cc(Cl)cc2c1[nH]c1cnc(NCc3ccccc3)cc12 | – | 8 µM | – | – |
| O=C(Nc1cccc2c1[nH]c1cnc(NCc3ccccc3)cc12)c1ccccc1 | – | 0.141 µM | – | Activity [3]: 9.36%; Activity (HeLa S3 [4]): Active; Activity [5]: 21.1%; Activity [6]: 65.6%; Activity (HeLa S3 [7]): Active; Activity [8]: 5.87%; Activity [9]: 12.8%; Activity [10]: 71.1%; Activity [11]: 18.2%; Activity [12]: 3.89%; Activity [13]: 9.05%; Activity [14]: 10.2%; Activity [15]: 9.4%; Activity [16]: 63.4% |
| O=C(Nc1cc(Cl)cc2c1[nH]c1cnc(NCc3ccccc3)cc12)c1ccccn1 | 1.9 µM | 3.7 µM | 4 µM | – |
| CCCCNc1cc(Cl)cc2c1[nH]c1cnc(NCc3ccccc3)cc12 | 1.6 µM | 2.6 µM | 2.1 µM | – |
| CC(=O)Nc1cc(Cl)cc2c1[nH]c1cnc(NCc3ccccc3)cc12 | 16.2 µM | 21 µM | 15 µM | – |
| CCCCCC(=O)Nc1cc(Cl)cc2c1[nH]c1cnc(NCc3ccccc3)cc12 | 0.92 µM | 2.13 µM | 1.4 µM | – |
| CCCC(=O)Nc1cc(Cl)cc2c1[nH]c1cnc(NCc3ccccc3)cc12 | 1.35 µM | 2.6 µM | 2.3 µM | – |
| CC(C)C(=O)Nc1cc(Cl)cc2c1[nH]c1cnc(NCc3ccccc3)cc12 | 8 µM | 9 µM | 8 µM | – |
| Clc1cc(Cl)c2[nH]c3cnccc3c2c1 | – | 0.2 µM | – | – |
